Shown are actives, neighbours in structure and some others; about 2.1% of the full set was active somewhere.
MC4R barr agon – MC4R agonists recruiting beta-arrestin, primary screen, cell-based, luminescence, agonist arm of biased-ligand search | activation, % at 8.9 µM | U2OS MC4R beta-arrestin complementation; percent of melanotan II response, DMSO zero | Melanocortin receptor 4 (Homo sapiens), P32245 | AID 540308, 2011 | actives 0.98% (n = 360,000);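 active = activation above a per-plate cutoff, the mean activation of sample wells on that plate plus 3 SD, cut at about 8% in these data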
Target sequence (P32245 whole entry, looked up): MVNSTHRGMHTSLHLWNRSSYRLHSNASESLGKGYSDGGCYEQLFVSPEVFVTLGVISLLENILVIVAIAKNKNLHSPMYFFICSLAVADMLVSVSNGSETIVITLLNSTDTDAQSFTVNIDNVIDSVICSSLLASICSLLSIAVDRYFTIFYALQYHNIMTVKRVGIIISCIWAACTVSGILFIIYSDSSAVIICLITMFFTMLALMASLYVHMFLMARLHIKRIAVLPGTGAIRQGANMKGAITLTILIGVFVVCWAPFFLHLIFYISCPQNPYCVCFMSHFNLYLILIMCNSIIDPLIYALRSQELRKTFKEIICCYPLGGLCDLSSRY
MC4R antag cAMP – MC4R antagonists of cAMP signaling, primary screen, cell-based, TR-FRET, antagonist arm of biased-ligand search; MC4R-expressing cells, MTII-stimulated cAMP, LANCE TR-FRET; inhibition, % at 6.5 µM; actives 0.48% (n = 360,000); AID 540295, 2011;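 active = inhibition above its plate's cutoff, the mean of tested wells on that plate plus 3 SD, cut at about 29% in these data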
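Assay system: human MC4R-expressing U2OS cells; reagent: Melanotan II stimulation of cells; dosing: 6.5 µM single dose; timing: compound 30 min, challenge 1 h, detection 1 h; signal: TR-FRET cAMP assay; replicates: one well per compound, no replicates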
F508del corr – F508del CFTR correction, initial screen, CFBE line, single point. actives 0.36% (n = 350,000). AID 720511, 2013. CFBE cells, YFP halide quenching; stimulated with forskolin plus potentiator P3; % fluorescence drop versus neutral controls. activity (quench increase), % at 7.58 µM;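 active = mean added fluorescence quench of at least 8% versus neutral control, with both replicates also reaching 8%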;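 also: cells transiently co-express mutant CFTR-F508del with the halide-sensitive YFP; corrector assay measuring rescue of mutant channel to the surface after 24 h compound exposure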
SMARCA2 activ – SMARCA2 (BRM) function activators, primary screen, cell-based, luminescence, high throughput; actives 1% (n = 370,000); activation, % at 9.1 µM; MG213 cells, MMTV-luciferase reporter, dexamethasone, overnight; in the data active = activation above about 7.8%
cAMP nonselect – nonselective cAMP signaling inhibitors, parental cells, counter-screen for MC4R biased antagonist project, cell-based, TR-FRET, U2OS, forskolin, triplicate; inhibition, % at 6.5 µM; shares compounds with MC4R antag cAMP; actives 26% (n = 1,600); LANCE TR-FRET;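 active = mean inhibition over triplicates above the low-control well mean plus 3 SD, set per campaign, cut at about 13% in these data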;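 also: signal is single emission at 671 nm which falls as cellular cAMP rises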
MC4R antag conf – MC4R cAMP antagonists, retest, confirmation, cell-based, TR-FRET | shares compounds with MC4R antag cAMP | MC4R-expressing cells, MTII-stimulated cAMP | inhibition, % at 6.5 µM | actives 27% (n = 1,600) | AID 602195, 2012; in the data active = inhibition above about 29%
Each line names hits and unclear results; the compound was inactive in the other large screens (follow-up assays come after a bar, where shown).

CC(/C=N/n1c(-c2ccc(Cl)cc2)n[nH]c1=S)=C\c1ccco1	none (no result: F508del corr)
CCN(CC)S(=O)(=O)c1ccc(OC)c(NC(=O)Cn2cnc3c2c(=O)n(C)c(=O)n3C)c1	MC4R antag cAMP 33.4 | cAMP nonselect inactive | MC4R antag conf inactive
N#C[C@@H]1[C@H](c2ccccc2-c2ccc(F)cc2)[C@H](CO)N1C(=O)NC1CCCC1	none (no result: MC4R barr agon, MC4R antag cAMP, SMARCA2 activ)
O=C(O)c1cc(-c2ccc(Cl)s2)nc2ccccc12	MC4R antag cAMP 33.6 | cAMP nonselect inactive | MC4R antag conf inactive
Brc1ccc(-c2nnc3sc(CNC4CCCC4)cn23)cc1	MC4R antag cAMP 32.4 | cAMP nonselect 17.0 | MC4R antag conf 32.7
Nc1ccc2nn(-c3cc([N+](=O)[O-])ccc3O)nc2c1	MC4R antag cAMP 28.8 | cAMP nonselect inactive | MC4R antag conf inactive
O=S(=O)(c1cc(Cl)cc(Cl)c1O)N1CCC2(CC1)OCCO2	none
COCC#Cc1cnc2c(c1)C(=O)N([C@@H](C)CO)C[C@@H](C)[C@@H](CN(C)Cc1ccc3c(c1)OCO3)O2	none (no result: MC4R barr agon, MC4R antag cAMP, SMARCA2 activ)
Cc1nn(-c2cccc(Cl)c2)c2nc(-c3ccncc3)cc(C(=O)N3CCOCC3)c12	MC4R antag cAMP 34.4 | cAMP nonselect inactive | MC4R antag conf inactive
CC(=O)Nc1cccc(NC(=O)CCc2ccccc2)c1	none (no result: F508del corr)
Cc1ccc(S(=O)(=O)/N=C2/C=C(Sc3ncn[nH]3)C(=O)c3ccccc32)cc1	MC4R antag cAMP 47.8 (no result: F508del corr, SMARCA2 activ) | cAMP nonselect 26.9 | MC4R antag conf 35.0
Cc1ccccc1C(=O)NNC(=O)CCc1ccccc1	MC4R antag cAMP 32 | cAMP nonselect inactive | MC4R antag conf inactive
O=C(/C=C/c1ccco1)OCc1nnc(-c2ccc(Cl)cc2)o1	MC4R antag cAMP 31.6 | cAMP nonselect inactive | MC4R antag conf inactive
C[C@H]1CN([C@@H](C)CO)C(=O)c2cc(C3=CCCCC3)cnc2O[C@@H]1CN(C)Cc1ccncc1	none (no result: MC4R barr agon, MC4R antag cAMP, SMARCA2 activ)
Cc1ccc(NC(=O)Nc2ccc3c(c2)C(=O)N(C)[C@@H]2CC[C@H](CC(=O)O)O[C@@H]2CO3)cc1	none (no result: MC4R barr agon, MC4R antag cAMP, SMARCA2 activ)
Cc1ccccc1OCCC(=O)OCC(=O)Nc1cc(S(=O)(=O)N2CCOCC2)ccc1Cl	MC4R antag cAMP 34.7 | cAMP nonselect inactive | MC4R antag conf inactive
S=c1[nH]nc(-c2cccc(Br)c2)o1	MC4R antag cAMP 45.9 (no result: F508del corr) | cAMP nonselect 15.7 | MC4R antag conf inactive
CCOc1ccc(-c2nnc3ccc(SCC(=O)N4CCN(c5ccccc5)CC4)nn23)cc1	MC4R antag cAMP 31.8 | cAMP nonselect inactive | MC4R antag conf inactive
CCOC(=O)c1sc(=S)[nH]c1C	MC4R antag cAMP 43 (no result: F508del corr) | cAMP nonselect inactive | MC4R antag conf 31
CCN1/C(=C/c2ccc3cccc(C)c3[n+]2CC)Sc2ccccc21	none (no result: F508del corr)
CC(=O)c1cccc(NS(=O)(=O)c2ccc(N/C=C/C(=O)c3ccc(F)cc3)cc2)c1	none (no result: F508del corr)
COc1ccc(/C=C/C(=O)Nc2cc(C)nn2-c2nc3ccccc3[nH]2)cc1	none
O=C(CNS(=O)(=O)c1ccccc1)NNC(=O)C(Cl)Cl	MC4R antag cAMP 29 | cAMP nonselect inactive | MC4R antag conf inactive
COC(=O)CNC(c1ccccc1)c1cc(Br)ccc1N (configuration not stated)	MC4R antag cAMP 31.5 | cAMP nonselect inactive | MC4R antag conf inactive
CCN1CCN(Cc2ccc(NC(=O)c3cc(NC(=O)N4CCNC4=O)cc(OC)c3)cc2C(F)(F)F)CC1	none
Cc1ccc(F)c(NC(=O)c2cncn2-c2ccccc2)c1	MC4R antag cAMP 30 | cAMP nonselect inactive | MC4R antag conf inactive
O=C(NCCc1ccccc1)[C@@H]1[C@@H](CO)[C@@H]2Cn3c(cccc3=O)[C@H]1N2C(=O)C1CCCC1	none (no result: MC4R barr agon, MC4R antag cAMP, SMARCA2 activ)
Cc1ccnc2nc(C(=O)OCC(=O)N3CCc4ccccc43)nn12	MC4R antag cAMP 34 | cAMP nonselect inactive | MC4R antag conf inactive
O=C(C[C@@H]1C=C[C@@H](NC(=O)c2ccncc2)[C@@H](CO)O1)Nc1ccc(-c2ccccc2)cc1	none (no result: MC4R barr agon, MC4R antag cAMP, SMARCA2 activ)
Cc1cc(C#N)c(C)c(SCc2[nH]nc3c2C(c2ccccc2)C(C#N)=C(N)O3)n1 (configuration not stated)	MC4R antag cAMP 31 (no result: F508del corr) | cAMP nonselect inactive | MC4R antag conf inactive
COc1ccc(NC(=O)N(C)C[C@@H]2Oc3ccc(NC(=O)Nc4c(C)noc4C)cc3C(=O)N([C@H](C)CO)C[C@@H]2C)cc1	none (no result: MC4R barr agon, MC4R antag cAMP, SMARCA2 activ)
O=C(c1ccc(Cl)cc1)C(CN1CCCC1)c1ccccc1 (configuration not stated)	MC4R antag cAMP 31.3 | cAMP nonselect inactive | MC4R antag conf inactive
CS(=O)(=O)c1nc([N+](=O)[O-])nn1CCCc1ccccc1	MC4R antag cAMP 34 (no result: F508del corr, SMARCA2 activ) | cAMP nonselect inactive | MC4R antag conf inactive
NC(=O)c1sc2nc(-c3ccco3)ccc2c1N	none (no result: F508del corr)
N#C/C(=C\c1c[nH]c2ccccc12)C(=O)NC1CCCC1	none
C[C@@H]1CCCCO[C@@H](CN(C)Cc2ccc(C(=O)O)cc2)[C@H](C)CN([C@H](C)CO)C(=O)c2cc(NC(=O)NC3CCCCC3)ccc2O1	none (no result: MC4R barr agon, MC4R antag cAMP, SMARCA2 activ)
COc1ccc(S(=O)(=O)N2CCOC23CCN(S(=O)(=O)c2c(C)cc(C)cc2C)CC3)cc1	none
CCOc1ccc(OCC(O)CNC2CCN(Cc3ccccc3)CC2)cc1 (configuration not stated)	none (no result: F508del corr)
O=c1c(C(c2ccc(Cl)cc2)c2c(O)nc3n(c2=O)CCS3)c(O)nc2n1CCS2	none
N#CC(C#N)=C1C=CC=CN1/C(=C\c1ccco1)C(=O)c1ccc(Cl)cc1	MC4R antag cAMP 34 | cAMP nonselect 29 | MC4R antag conf 43
Cc1noc(C)c1CN1C(=O)c2cccc([N+](=O)[O-])c2C1=O	MC4R antag cAMP 30.2 | cAMP nonselect inactive | MC4R antag conf inactive
C[C@H](CO)N1C[C@H](C)[C@H](CN(C)Cc2ccc(C(F)(F)F)cc2)Oc2ccc(NC(=O)Nc3cccc4ccccc34)cc2CC1=O	none (no result: MC4R barr agon, MC4R antag cAMP, SMARCA2 activ)
O=C(CS(=O)(=O)c1ccccc1)Nc1nnc(C(F)(F)F)s1	MC4R antag cAMP 32 | cAMP nonselect inactive | MC4R antag conf inactive
C[C@@H]1CN([C@@H](C)CO)C(=O)Cc2cc(NS(=O)(=O)c3ccc(F)cc3)ccc2O[C@@H]1CN(C)Cc1ccc(Oc2ccccc2)cc1	none (no result: MC4R barr agon, MC4R antag cAMP, SMARCA2 activ)
CC(C)N(Cc1ccccc1)C(=O)COC(=O)c1cnc(Cl)c(Cl)c1	MC4R antag cAMP 45 | cAMP nonselect 33 | MC4R antag conf 52
Cc1ccc(-n2c(Cl)c(Cl)nc(Cl)c2=O)cc1	MC4R antag cAMP 45.9 (no result: F508del corr, SMARCA2 activ) | cAMP nonselect 57.2 | MC4R antag conf 54.9
Cc1ccc(S(=O)(=O)NCC(=O)OCc2csc(-c3ccccc3)n2)cc1	MC4R antag cAMP 30 (no result: F508del corr) | cAMP nonselect 15 | MC4R antag conf inactive

Screens: PubChem BioAssay, several laboratories
